{"source": "ChEMBL document CHEMBL1133188", "about": "“Discovery of novel, potent, and selective small-molecule CCR5 antagonists as anti-HIV-1 agents: synthesis and biological evaluation of anilide derivatives with a quaternary ammonium moiety” (J Med Chem, 2000)", "key": {"[1]": {"molecular_target": "C-C chemokine receptor type 5 (Homo sapiens, UniProt P51681)", "sequence (P51681 whole entry)": "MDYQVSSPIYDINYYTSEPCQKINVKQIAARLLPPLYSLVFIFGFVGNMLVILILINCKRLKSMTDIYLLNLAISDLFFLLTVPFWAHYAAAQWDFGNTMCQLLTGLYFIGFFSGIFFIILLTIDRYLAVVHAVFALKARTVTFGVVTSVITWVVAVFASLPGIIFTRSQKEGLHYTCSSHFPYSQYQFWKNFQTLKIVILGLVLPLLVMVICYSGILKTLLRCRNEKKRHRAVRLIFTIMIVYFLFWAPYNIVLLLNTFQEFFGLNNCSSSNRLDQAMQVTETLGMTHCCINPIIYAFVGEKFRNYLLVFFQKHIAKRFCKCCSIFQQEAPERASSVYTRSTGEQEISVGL", "experiment": "Inhibitory effect on Chemokine binding to C-C chemokine receptor type 5 using [125I]RANTES", "procedure,_shortened": "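CHO/CCR5 cells (5 × 10⁴ cells/100 μL) cultured 24 h at 37 °C, then medium replaced with Ham's F-12 binding buffer containing 20 mM Hepes and 0.5% BSA, pH 7.2. Binding with [125I]RANTES (2000 Ci/mmol) plus graded compound concentrations, room temperature, 40 min. Free ligand removed by washing with cold PBS; cell-bound radioactivity counted. IC50 = 50% inhibition of binding; means of duplicate separate experiments (one compound triplicate).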"}, "[2]": {"molecular_target": "T1, C-C chemokine receptor type 3 (Homo sapiens, UniProt P51677)", "T1 sequence (P51677 whole entry)": "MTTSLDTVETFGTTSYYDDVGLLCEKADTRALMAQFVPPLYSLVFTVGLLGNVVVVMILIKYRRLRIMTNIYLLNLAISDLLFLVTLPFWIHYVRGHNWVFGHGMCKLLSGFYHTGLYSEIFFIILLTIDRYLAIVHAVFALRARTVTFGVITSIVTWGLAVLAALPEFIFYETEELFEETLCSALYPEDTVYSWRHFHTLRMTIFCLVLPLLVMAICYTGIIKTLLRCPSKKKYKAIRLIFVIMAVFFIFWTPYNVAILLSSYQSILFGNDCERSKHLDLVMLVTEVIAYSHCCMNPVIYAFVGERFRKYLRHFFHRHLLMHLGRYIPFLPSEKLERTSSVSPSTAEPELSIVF", "experiment": "Inhibitory effect on the binding of [125I]- eotaxin to C-C chemokine receptor type 3- expressing CHO cells", "type": "cell-based", "procedure,_shortened": "(§1)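 Whole-cell radioligand binding on CHO cells expressing CCR1 ([125I]RANTES), CCR3 ([125I]eotaxin) or CCR4 ([125I]TARC). Cells were seeded and cultured 24 h at 37 °C. Binding ran in Ham's F-12 with 20 mM Hepes and 0.5% BSA, pH 7.2, at room temperature for 40 min with graded compound. After a cold-PBS wash, cell-bound radioactivity was counted. Means ± SEM of ≥3 separate experiments.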"}, "[3]": {"molecular_target": "T2, C-C chemokine receptor type 1 (Homo sapiens, UniProt P32246)", "T2 sequence (P32246 whole entry)": "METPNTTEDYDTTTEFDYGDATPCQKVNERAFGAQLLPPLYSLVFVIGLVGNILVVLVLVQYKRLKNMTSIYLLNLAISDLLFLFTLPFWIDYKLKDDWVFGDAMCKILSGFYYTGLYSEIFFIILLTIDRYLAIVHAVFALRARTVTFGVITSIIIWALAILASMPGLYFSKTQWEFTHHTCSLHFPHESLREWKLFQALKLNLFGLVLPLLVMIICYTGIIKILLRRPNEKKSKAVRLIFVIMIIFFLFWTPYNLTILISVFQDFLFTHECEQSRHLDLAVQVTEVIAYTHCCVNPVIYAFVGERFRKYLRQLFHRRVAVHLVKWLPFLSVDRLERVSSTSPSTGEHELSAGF", "experiment": "Inhibitory effect on the binding of [125I]RANTES to C-C chemokine receptor type 1-expressing CHO cells", "type": "cell-based", "procedure,_shortened": "as §1"}, "[4]": {"molecular_target": "C-C chemokine receptor type 2 (Homo sapiens, UniProt P41597)", "sequence (P41597 whole entry)": "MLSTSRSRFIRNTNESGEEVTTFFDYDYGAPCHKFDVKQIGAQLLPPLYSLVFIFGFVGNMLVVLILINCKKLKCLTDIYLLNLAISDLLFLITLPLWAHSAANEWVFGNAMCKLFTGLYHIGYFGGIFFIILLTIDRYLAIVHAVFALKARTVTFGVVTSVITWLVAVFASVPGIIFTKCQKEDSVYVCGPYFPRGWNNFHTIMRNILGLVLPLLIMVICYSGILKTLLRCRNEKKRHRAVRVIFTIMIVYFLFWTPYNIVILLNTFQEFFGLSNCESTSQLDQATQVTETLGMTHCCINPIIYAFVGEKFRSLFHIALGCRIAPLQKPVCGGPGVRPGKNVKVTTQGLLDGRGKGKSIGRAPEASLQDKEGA", "experiment": "Inhibitory effect on the binding of [125I]- MCP-1 to C-C chemokine receptor type 2-expressing CHO cells", "type": "cell-based", "procedure,_shortened": "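CCR2b-expressing CHO cells (5 × 10⁴ cells/100 μL) cultured 24 h at 37 °C. Medium replaced with binding buffer: Ham's F-12, 20 mM Hepes, 0.5% BSA, pH 7.2. [125I]MCP-1 binding run at room temperature for 40 min with graded test-compound concentrations. Free ligand washed off with cold PBS; cell-associated radioactivity counted by scintillation.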"}, "[5]": {"molecular_target": "T3, C-C chemokine receptor type 4 (Homo sapiens, UniProt P51679)", "T3 sequence (P51679 whole entry)": "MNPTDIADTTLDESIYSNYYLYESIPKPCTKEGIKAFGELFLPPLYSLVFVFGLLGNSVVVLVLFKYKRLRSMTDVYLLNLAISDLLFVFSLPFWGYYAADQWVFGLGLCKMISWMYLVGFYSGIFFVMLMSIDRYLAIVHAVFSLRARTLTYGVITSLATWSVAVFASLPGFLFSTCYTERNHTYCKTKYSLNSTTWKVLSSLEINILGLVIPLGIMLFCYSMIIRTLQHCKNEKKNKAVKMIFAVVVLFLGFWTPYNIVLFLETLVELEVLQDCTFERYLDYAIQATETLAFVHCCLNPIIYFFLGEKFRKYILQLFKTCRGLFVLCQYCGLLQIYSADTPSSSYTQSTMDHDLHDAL", "experiment": "Inhibitory effect on the binding of [125I]TARC to C-C chemokine receptor type 4-expressing CHO cells", "type": "cell-based", "procedure,_shortened": "as §1"}, "[6]": {"experiment": "Inhibitory effects on HIV-1 (Ba-L) replication was evaluated in MAGI-CCR5 cells", "type": "functional, cell-based", "details": "Homo sapiens"}, "[7]": {"tested_on": "Human immunodeficiency virus 1", "experiment": "Inhibitory effects on HIV-1 (Ba-L) replication was evaluated in PBMCs", "type": "functional, organism-based"}}}
{"smiles": "C[N+]1(Cc2ccc(NC(=O)C3=Cc4cc(-c5ccccc5)ccc4CC3)cc2)CCOCC1", "values": [{"measurement": "IC50", "setting": "[1]", "value": 1200, "unit": "nM"}]}
{"smiles": "Cc1ccc(-c2ccc3c(c2)C=C(C(=O)Nc2ccc(C[N+](C)(C)C4CCSCC4)cc2)CCO3)cc1", "values": [{"measurement": "IC50", "setting": "[1]", "value": 3.1, "unit": "nM"}]}
{"smiles": "CC[N+](CC)(CC)Cc1ccc(NC(=O)C2=Cc3cc(-c4ccccc4)ccc3CC2)cc1", "values": [{"measurement": "IC50", "setting": "[1]", "value": 840, "unit": "nM"}]}
{"smiles": "Cc1ccc(-c2ccc3c(c2)C=C(C(=O)Nc2ccc(C[N+]4(C)CCCCC4)cc2)CC3)cc1", "values": [{"measurement": "IC50", "setting": "[1]", "value": 240, "unit": "nM"}]}
{"smiles": "Cc1cccc[n+]1Cc1ccc(NC(=O)C2=Cc3cc(-c4ccccc4)ccc3CC2)cc1", "values": [{"measurement": "IC50", "setting": "[1]", "value": 3200, "unit": "nM"}]}
{"smiles": "Cc1ccc(-c2ccc3c(c2)C=C(C(=O)Nc2ccc(C[N+](C)(C)C4CCOCC4)cc2)CCC3)cc1", "note": "[listing 1 of 2 here]", "values": [{"measurement": "IC50", "setting": "[1]", "value": 1.4, "unit": "nM"}, {"measurement": "IC50", "setting": "[2]", "value": "> 10000", "unit": "nM"}, {"measurement": "IC50", "setting": "[3]", "value": "> 10000", "unit": "nM"}, {"measurement": "IC50", "setting": "[4]", "value": 27, "unit": "nM"}, {"measurement": "IC50", "setting": "[5]", "value": "> 10000", "unit": "nM"}, {"measurement": "EC50", "setting": "[6]", "value": 1.2, "unit": "nM"}, {"measurement": "EC50", "setting": "[7]", "value": 3.7, "unit": "nM"}]}
{"smiles": "Cc1ccc(-c2ccc3c(c2)C=C(C(=O)Nc2ccc(C[N+]4(C)CCCCC4)cc2)CCO3)cc1", "values": [{"measurement": "IC50", "setting": "[1]", "value": 43, "unit": "nM"}]}
{"smiles": "CCC(CC)[N+](C)(C)Cc1ccc(NC(=O)C2=Cc3cc(-c4ccc(C)cc4)ccc3OCC2)cc1", "values": [{"measurement": "IC50", "setting": "[1]", "value": 3.3, "unit": "nM"}]}
{"smiles": "C[N+]1(Cc2ccc(NC(=O)C3=Cc4cc(-c5ccccc5)ccc4CC3)cc2)CCCCCC1", "values": [{"measurement": "IC50", "setting": "[1]", "value": 380, "unit": "nM"}]}
{"smiles": "C[N+]1(Cc2ccc(NC(=O)C3=Cc4cc(-c5ccccc5)ccc4CC3)cc2)CCCC1", "values": [{"measurement": "IC50", "setting": "[1]", "value": 430, "unit": "nM"}]}
{"smiles": "Cc1ccc(-c2ccc3c(c2)C=C(C(=O)Nc2ccc(CC[N+]4(C)CCCCC4)cc2)CCO3)cc1", "values": [{"measurement": "IC50", "setting": "[1]", "value": 110, "unit": "nM"}]}
{"smiles": "C[N+](C)(Cc1ccc(NC(=O)C2=Cc3cc(-c4ccc(N5CCCCC5)cc4)ccc3CCC2)cc1)C1CCOCC1", "values": [{"measurement": "IC50", "setting": "[1]", "value": 2.2, "unit": "nM"}]}
{"smiles": "Cc1ccc(-c2ccc3c(c2)C=C(C(=O)Nc2ccc(C[N+](C)(C)C4CCOCC4)cc2)CCC3)cc1", "note": "[listing 2 of 2 here]", "values": [{"measurement": "IC50", "setting": "[1]", "value": 1.8, "unit": "nM"}]}
{"smiles": "Cc1ccc(-c2ccc3c(c2)C=C(C(=O)Nc2ccc(C[N+](C)(C)CCCO)cc2)CCO3)cc1", "values": [{"measurement": "IC50", "setting": "[1]", "value": 6.8, "unit": "nM"}]}
{"smiles": "CCOc1ccc(-c2ccc3c(c2)C=C(C(=O)Nc2ccc(C[N+](C)(C)C4CCOCC4)cc2)CCO3)cc1", "values": [{"measurement": "IC50", "setting": "[1]", "value": 1.8, "unit": "nM"}]}
{"smiles": "C[N+]1(CCc2ccc(NC(=O)C3=Cc4cc(-c5ccccc5)ccc4CC3)cc2)CCCCC1", "values": [{"measurement": "IC50", "setting": "[1]", "value": 1100, "unit": "nM"}]}
{"smiles": "Cc1ccc(-c2ccc3c(c2)C=C(C(=O)Nc2ccc(C[N+]4(C)CCCCC4)cc2)CCC3)cc1", "values": [{"measurement": "IC50", "setting": "[1]", "value": 25, "unit": "nM"}]}
{"smiles": "CCCC[P+](CCCC)(CCCC)Cc1ccc(NC(=O)/C=C/c2cccc(-c3ccc(C)cc3)c2)cc1", "values": [{"measurement": "IC50", "setting": "[1]", "value": 620, "unit": "nM"}]}
{"smiles": "Cc1ccc(-c2ccc3c(c2)C=C(C(=O)Nc2ccc(C[N+]4(C)CCCCC4)cc2)CO3)cc1", "values": [{"measurement": "IC50", "setting": "[1]", "value": 660, "unit": "nM"}]}
{"smiles": "C[N+](C)(Cc1ccc(NC(=O)C2=Cc3cc(-c4ccc(N5CCCC5)cc4)ccc3CCC2)cc1)C1CCOCC1", "values": [{"measurement": "IC50", "setting": "[1]", "value": 3.8, "unit": "nM"}]}
{"smiles": "Cc1ccc(-c2ccc3c(c2)C=C(C(=O)Nc2ccc(C[N+](C)(C)C4CCC(=O)CC4)cc2)CCO3)cc1", "values": [{"measurement": "IC50", "setting": "[1]", "value": 4.5, "unit": "nM"}]}
{"smiles": "Cc1ccc(-c2ccc3c(c2)C=C(C(=O)Nc2ccc(C[N+](C)(C)C4CCOCC4)cc2)CCO3)cc1", "values": [{"measurement": "IC50", "setting": "[1]", "value": 1.4, "unit": "nM"}]}
{"smiles": "C[N+](C)(Cc1ccc(NC(=O)C2=Cc3cc(-c4ccc(C(F)(F)F)cc4)ccc3OCC2)cc1)C1CCOCC1", "values": [{"measurement": "IC50", "setting": "[1]", "value": 1.5, "unit": "nM"}]}
{"smiles": "C[N+]1(Cc2ccc(NC(=O)C3=Cc4cc(-c5ccccc5)ccc4CC3)cc2)CCCCC1", "values": [{"measurement": "IC50", "setting": "[1]", "value": 390, "unit": "nM"}]}
{"smiles": "Cc1ccc(-c2cccc(/C=C/C(=O)Nc3ccc(C[N+]4(C)CCCCC4)cc3)c2)cc1", "values": [{"measurement": "IC50", "setting": "[1]", "value": 570, "unit": "nM"}]}
